Data reported in ChEMBL document CHEMBL1133100, “Design and synthesis of Cyclopenta[g]quinazoline-based antifolates as inhibitors of thymidylate synthase and potential antitumor agents(,)” (J Med Chem, 2000).

What was measured:
[1] = test system: L1210; assay: Compound was tested for the inhibition of L1210:1565 cell growth in mouse; value given as 3.5,4.1; assay type: functional, cell-based
[2] = test system: L1210; assay: Compound was tested for the inhibition of L1210 cell growth in mouse; value given as 1.7,2.0; assay type: functional, cell-based
[3] = target: T1, Thymidylate synthase (Mus musculus, UniProt P07607); assay: Compound was tested for the binding affinity against thymidylate synthase from L1210 mouse leukemia cells; value given as 2.4,1.8; assay type: cell-based; details: read-out: Ki app
Outline: (§1)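 Enzyme source was partially purified thymidylate synthase from L1210 mouse leukemia cells that overproduce TS through TS gene amplification. Apparent Ki was determined alongside the control CB3717 in each experiment. The test Kiapp/CB3717 Kiapp ratio was multiplied by the mean CB3717 Kiapp across experiments to allow comparison between experiments.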

[4] = test system: L1210; assay: Compound was tested for the inhibition of L1210 cell growth in mouse.; assay type: functional, cell-based
[5] = test system: L1210; assay: Compound was tested for the inhibition of L1210: 1565 cell growth in mouse.; assay type: functional, cell-based
[6] = target: T1, Thymidylate synthase; assay: Binding affinity against thymidylate synthase from L1210 mouse leukemia cells; assay type: cell-based; details: read-out: Ki app; outline: as §1
[7] = test system: L1210; assay: Compound was tested for the inhibition of L1210: 1565 cell growth in mouse; value given as 3.9, 3.0; assay type: functional, cell-based
[8] = test system: L1210; assay: Compound was tested for the inhibition of L1210 cell growth in mouse; value given as 7.2, 7.2; assay type: functional, cell-based
[9] = target: T1, Thymidylate synthase; assay: Compound was tested for the binding affinity against thymidylate synthase from L1210 mouse leukemia cells; value given as 0.9, 2.0; assay type: cell-based; details: read-out: Ki app; outline: as §1
[10] = test system: L1210; assay: Compound was tested for the inhibition of L1210 cell growth in mouse; Value was given as 2.3,1.8.; assay type: functional, cell-based
[11] = test system: L1210; assay: Compound was tested for the inhibition of L1210: 1565 cell growth in mouse; value given as 8.2, 7.8; assay type: functional, cell-based
[12] = test system: L1210; assay: Compound was tested for the inhibition of L1210: 1565 cell growth in mouse; value given as 3.6, 2.7; assay type: functional, cell-based
[13] = test system: L1210; assay: Compound was tested for the inhibition of L1210: 1565 cell growth in mouse; value given as 1.2, 1.6; assay type: functional, cell-based
[14] = test system: L1210; assay: Compound was tested for the inhibition of L1210: 1565 cell growth in mouse; Value given as 1.3,0.84; assay type: functional, cell-based

T1 sequence (P07607 whole entry): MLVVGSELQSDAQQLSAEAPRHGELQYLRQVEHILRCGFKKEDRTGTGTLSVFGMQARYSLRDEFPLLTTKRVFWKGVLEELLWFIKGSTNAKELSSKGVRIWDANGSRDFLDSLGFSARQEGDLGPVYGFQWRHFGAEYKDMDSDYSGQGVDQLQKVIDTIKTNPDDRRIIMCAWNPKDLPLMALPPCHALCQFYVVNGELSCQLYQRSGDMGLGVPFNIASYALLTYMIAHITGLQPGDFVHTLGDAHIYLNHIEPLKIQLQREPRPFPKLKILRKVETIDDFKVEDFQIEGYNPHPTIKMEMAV

Compound	IC50 [4] [µM]	IC50 [5] [µM]	Ki [6] [µM]	further results
C#CCN(c1ccc(C(=O)N[C@@H](CCc2nnnn2CC(=O)O)C(=O)O)cc1)C1CCc2cc3nc(C)nc(O)c3cc21 (some centres not stated)				IC50 [1]: 4.1 µM; IC50 [2]: 2 µM; Ki [3]: 0.0024 µM
C#CCN(c1ccc(C(=O)N[C@@H](CCC(=O)N[C@H](CCC(=O)O)C(=O)O)C(=O)O)cc1)C1CCc2cc3nc(C)nc(O)c3cc21 (some centres not stated)	0.3	2.2	0.00042	
C#CCN(c1ccc(C(=O)N[C@@H](CCc2nnnn2CC(=O)N[C@H](C)C(=O)O)C(=O)O)cc1)C1CCc2cc3nc(C)nc(O)c3cc21 (some centres not stated)	19	13	0.0022	
C#CCN(c1ccc(C(=O)N[C@@H](CCC(=O)N[C@@H](CCc2nnnn2CC(=O)O)C(=O)O)C(=O)O)cc1)C1CCc2cc3nc(C)nc(O)c3cc21 (some centres not stated)			0.00026	IC50 [7]: 3.9 µM; IC50 [8]: 7.2 µM
C#CCN(Cc1cc2c(O)nc(C)nc2cc1C)c1ccc(C(=O)N[C@@H](CCC(=O)N[C@H](CCC(=O)O)C(=O)O)C(=O)O)cc1	0.22	14	0.002	
C#CCN(c1ccc(C(=O)N[C@@H](CCc2nnnn2CCCC(=O)O)C(=O)O)cc1)C1CCc2cc3nc(C)nc(O)c3cc21 (some centres not stated)	2.7	2.3		Ki [9]: 0.002 µM
C#CCN(c1ccc(C(=O)N[C@@H](CCC(=O)N(C)[C@H](CCC(=O)O)C(=O)O)C(=O)O)cc1)C1CCc2cc3nc(C)nc(O)c3cc21 (some centres not stated)		4.4	0.00078	IC50 [10]: 2.3 µM
C#CCN(c1ccc(C(=O)N[C@@H](CCCS(=O)(=O)c2nnc[nH]2)C(=O)O)cc1)C1CCc2cc3nc(C)[nH]c(=O)c3cc21 (some centres not stated)	0.49	0.68	0.00078	
C#CCN(c1ccc(C(=O)N[C@@H](CCC(=O)N[C@H](C)C(=O)NS(=O)(=O)c2ccccc2)C(=O)O)cc1)C1CCc2cc3nc(C)nc(O)c3cc21 (some centres not stated)	1.9		0.0024	IC50 [11]: 8.2 µM
C#CCN(c1ccc(C(=O)N[C@@H](CCC(=O)N[C@H](CCC)c2nnn[nH]2)C(=O)O)cc1)C1CCc2cc3nc(C)[nH]c(=O)c3cc21 (some centres not stated)	0.44		0.0026	IC50 [12]: 3.6 µM
C#CCN(c1ccc(C(=O)N[C@@H](CCC(=O)N[C@H](C)C(=O)O)C(=O)O)cc1)C1CCc2cc3nc(C)nc(O)c3cc21 (some centres not stated)	0.42	1.4	0.0011	
C#CCN(c1ccc(C(=O)N[C@@H](CCC(=O)N[C@H](C)c2nnn[nH]2)C(=O)O)cc1)C1CCc2cc3nc(C)[nH]c(=O)c3cc21 (some centres not stated)	0.64		0.0022	IC50 [13]: 1.6 µM
C#CCN(c1ccc(C(=O)N[C@@H](CCc2nnn(CC(=O)O)n2)C(=O)O)cc1)C1CCc2cc3nc(C)nc(O)c3cc21 (some centres not stated)	0.18		0.0017	IC50 [14]: 1.3 µM
C#CCN(c1ccc(C(=O)N[C@@H](CCC(=O)N[C@H](CCC(=O)O)c2nnn[nH]2)C(=O)O)cc1)C1CCc2cc3nc(C)[nH]c(=O)c3cc21 (some centres not stated)	1.5	1.3	0.0002	
